Columns and labels:
[1] = melting temperature; fluorescence melt of hairpins on a sequencing array, two-state fit, raised by 9.35 °C to match UV melts; conditions: sodium 0.088 M
In short: (§1)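 Hairpins were imaged by Cy3 fluorescence on a sequenced MiSeq flow cell with annealed Cy3 and quencher oligos, in 50 mM Na-HEPES pH 8.0, 25 mM NaCl, in 2.5 °C steps up to 60 °C. Bootstrapped two-state fits of normalised signals gave melting temperature and folding enthalpy. Four replicates were combined by inverse variance, and fitted temperatures were raised by 9.35 °C to match UV melts.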

[2] = folding enthalpy; higher = less favourable; fluorescence melt of hairpins on a sequencing array, two-state fit; conditions: sodium 0.088 M
In short: as §1

Row | Sequence | Tm [1] | folding enthalpy [2]
1 | GCCTAGCGAAAGCAGGGC (((..((....))..))) | 62.4 °C | -24 kcal/mol
2 | GATAAGCCGAAAGGCATC (((..(((....)))))) | 32 °C | -9.19 kcal/mol
3 | GGCGGCGAAAGCCGTGCC ((((((....)))..))) | 57.7 °C | -10.1 kcal/mol
4 | GGGTGTGCGAAAGCACCC (((..(((....)))))) | 56.6 °C | -11.3 kcal/mol
5 | GGTGAAGGAAACCTCACC (((((.(....).))))) | 46.2 °C | -29.6 kcal/mol
6 | GAGGGCGAAAGCCCACTC ((((((....)))..))) | 55.6 °C | -10.6 kcal/mol
7 | GGACTCGAAAGAGATTCC ((((((....)))..))) | 25.6 °C | -11.3 kcal/mol
8 | GGCATCGAAAGATGTGCC ((((((....)))..))) | 46.4 °C | -17.8 kcal/mol
9 | GAGATGGGAAACCATCTC (((((((....))))))) | 60.3 °C | -39.2 kcal/mol
10 | GTTTAACGAAAGTTAAC (((.(((....)))))) | 37.1 °C | -14.6 kcal/mol
11 | GACACTACGAAAGTAGTC (((..(((....)))))) | 32.4 °C | -10.3 kcal/mol
12 | GAACAAGAAATTGTTC ((((((....)))))) | 45.1 °C | -26.4 kcal/mol
13 | GCATTGGGAAACCAATAC (.(((((....))))).) | 32.9 °C | -18.4 kcal/mol
14 | GATCCGAGATCGGATC ((((((....)))))) | 56.4 °C | -42.3 kcal/mol
15 | GAATTACGAAAGTATTC (((.(((....)))))) | 31.1 °C | -13.5 kcal/mol
16 | GATCGTTTCCACGATC ((((((....)))))) | 54 °C | -40.5 kcal/mol
17 | GCTCACGAAAGTGAAAGC ((((((....)))..))) | 48.9 °C | -21 kcal/mol
18 | GCTAAGCGAAAGCAGAGC (((..((....))..))) | 43.4 °C | -23.9 kcal/mol
19 | GCGGCCCACCGC ((((....)))) | 60 °C | -19.6 kcal/mol

Row | Sequence | Tm [1] | folding enthalpy [2]
20 | GGTCTCGAAAGAGTAACC ((((((....)))..))) | 35.1 °C | -21.9 kcal/mol
21 | GTCTCACGAAAGTGGGAC (((.(((....))).))) | 60.3 °C | -41.5 kcal/mol
22 | GCTTACGAAAGTAAGAGC ((((((....)))..))) | 45.4 °C | -18.5 kcal/mol
23 | GGGCGCTCGAAAGAGCCC (((..(((....)))))) | 56.9 °C | -14 kcal/mol
24 | GATTTTGGAAACAAAATC (((((((....))))))) | 51.7 °C | -46.4 kcal/mol
25 | GCTCCGGGAAACTGGAGC (((((.(....).))))) | 60.1 °C | -45.7 kcal/mol
26 | CGACACGGAAACGTATCG (((.(((....))).))) | 42.3 °C | -28.1 kcal/mol
27 | GTACGGACGAAAGTCTAC (((..(((....)))))) | 31 °C | -10.2 kcal/mol
28 | GCACGGGGAAACCTGTGC ((((.((....)).)))) | 58.6 °C | -37.7 kcal/mol
29 | GTATCGGGAAACCGGTAC (((.(((....))).))) | 48.9 °C | -32 kcal/mol
30 | GATCTTAGCAAGATC ((((((...)))))) | 46.2 °C | -31.9 kcal/mol
31 | GTACTTACGAAAGTATAC (((..(((....)))))) | 16.2 °C | -6.58 kcal/mol
32 | GCATTGCGAAAGCTGTGC (((..((....))..))) | 56 °C | -22.2 kcal/mol
33 | CGTCCCGGAAACGGAACG (((.(((....))).))) | 47.5 °C | -26.3 kcal/mol
34 | GCCTATGGAAACATAGAC (.(((((....))))).) | 32.6 °C | -17.4 kcal/mol
35 | GCTGCCGAAAGGCCAAGC ((((((....)))..))) | 46.3 °C | -15.5 kcal/mol
36 | GTGCTCCCGAAAGGGCAC (((..(((....)))))) | 49.8 °C | -19.9 kcal/mol
37 | GGAAATCCGAAAGGATCC (((..(((....)))))) | 35.4 °C | -13.1 kcal/mol
38 | GAATGCGAAAGCATTC ((((((....)))))) | 68.4 °C | -27.6 kcal/mol
